Experimental data taken from ChEMBL document CHEMBL1149321, “Synthesis, radiosynthesis, and biological evaluation of carbon-11 and iodine-123 labeled 2beta-carbomethoxy-3beta-[4'-((Z)-2-haloethenyl)phenyl]tropanes: candidate radioligands for in vivo imaging of the serotonin transporter” (J Med Chem, 2004).

What was measured:
Rattus norvegicus [1] = assay: Distribution in hypothalamus of rat brain after intravenous administration by using [123I]ZIET after 60 min; assay type: ADME, organism-based; conditions: in vivo, 1 h
In short: (§1)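 Male Sprague–Dawley rats (200–250 g), fed ad libitum, given ~20 μCi radiotracer iv via tail-vein cannula in 0.2 mL 10% ethanol/saline under ketamine/xylazine im anesthesia. Killed at 5, 30, 60 or 120 min (n = 5; n = 4 at 120 min). Brain regions dissected, weighed, gamma-counted with dose standards, decay-corrected; mean %ID/g ± SE.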

Rattus norvegicus [2] = assay: Distribution in brainstem of rat brain after intravenous administration by using [123I]ZIET after 5 min; assay type: ADME, organism-based; conditions: in vivo; in short: as §1
Rattus norvegicus [3] = assay: Distribution of the radio labelled compound in striatum of rat brain after intravenous administration in presence of RTI-113 after 60 min; assay type: ADME, organism-based; conditions: in vivo, 1 h
In short: (§2)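 Male Sprague–Dawley rats (200–250 g) under ketamine/xylazine anaesthesia with tail-vein cannulas. Blocker or none given 15 min before ~20 μCi [123I] tracer iv in 0.2 mL 10% ethanol/saline; blocker dose 4 mg/kg.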

[4] = Ratio of radioactivity in striatum of rat brain to that of rat cerebellum after intravenous administration after 5 min; assay type: functional
In short: (§3)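 Male Sprague–Dawley rats (200–250 g) given ~20 μCi [123I] tracer iv in 0.2 mL 10% ethanol/saline under ketamine/xylazine; killed at 5, 30, 60, 120 min (n = 5; n = 4 at 120 min). Brain regions dissected, gamma counted, decay-corrected to %ID/g; regional uptake divided by cerebellum.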

Rattus norvegicus [5] = assay: Distribution in thyroid of rat brain after intravenous administration by using [123I]ZIET after 30 min; assay type: ADME, organism-based, Thyroid gland; conditions: in vivo, 0.5 h; in short: as §1
Rattus norvegicus [6] = assay: Distribution in occipital cortex of rat brain after intravenous administration by using [123I]ZIET after 5 min; assay type: ADME, organism-based; conditions: in vivo; in short: as §1
[7] = Ratio of radioactivity in hippocampus of rat brain to that of rat cerebellum after intravenous administration after 5 min; assay type: functional; in short: as §3
Rattus norvegicus [8] = assay: Distribution in thyroid of rat brain after intravenous administration by using [123I]ZIET after 60 min; assay type: ADME, organism-based, Thyroid gland; conditions: in vivo, 1 h; in short: as §1
[9] = Ratio of radioactivity in brainstem of rat brain to that of rat cerebellum after intravenous administration after 5 min; assay type: functional; in short: as §3
[10] = Ratio of radioactivity in brainstem of rat brain to that of rat cerebellum after intravenous administration after 30 min; assay type: functional; in short: as §3
Rattus norvegicus [11] = assay: Distribution in cerebellum of rat brain after intravenous administration by using [123I]ZIET after 60 min; assay type: ADME, organism-based; conditions: in vivo, 1 h; in short: as §1
[12] = Ratio of radioactivity in hippocampus of rat brain to that of rat cerebellum after intravenous administration after 120 min; assay type: functional; in short: as §3
[13] = Ratio of radioactivity in frontal cortex of rat brain to that of rat cerebellum after intravenous administration after 60 min; assay type: functional; in short: as §3
Rattus norvegicus [14] = assay: Distribution in hypothalamus of rat brain after intravenous administration by using [123I]ZIET after 30 min; assay type: ADME, organism-based; conditions: in vivo, 0.5 h; in short: as §1
Rattus norvegicus [15] = assay: Distribution in cerebellum of rat brain after intravenous administration by using [123I]ZIET after 120 min; assay type: ADME, organism-based; conditions: in vivo, 2 h; in short: as §1
Rattus norvegicus [16] = assay: Distribution of the radio labelled compound in rest of rat brain after intravenous administration in presence of citalopram after 60 min; assay type: ADME, organism-based; conditions: in vivo, 1 h; in short: as §2
Rattus norvegicus [17] = assay: Distribution of the radio labelled compound in hypothalamus of rat brain after intravenous administration in presence of citalopram after 60 min; assay type: ADME, organism-based; conditions: in vivo, 1 h; in short: as §2
[18] = Ratio of radioactivity in hypothalamus of rat brain to that of rat cerebellum after intravenous administration after 30 min; assay type: functional; in short: as §3
Rattus norvegicus [19] = assay: Distribution in striatum of rat brain after intravenous administration by using [123I]-ZIET after 30 min; assay type: ADME, organism-based; conditions: in vivo, 0.5 h; in short: as §1
Rattus norvegicus [20] = assay: Distribution of the radio labelled compound in striatum of rat brain after intravenous administration in presence of reboxetine after 60 min; assay type: ADME, organism-based; conditions: in vivo, 1 h; in short: as §2
Rattus norvegicus [21] = assay: Distribution of the radio labelled compound in occipital cortex of rat brain after intravenous administration in presence of RTI-113 after 60 min; assay type: ADME, organism-based; conditions: in vivo, 1 h; in short: as §2
Rattus norvegicus [22] = assay: Distribution of the radio labelled compound in blood of rat brain after intravenous administration in absence of blocker after 60 min; assay type: ADME, organism-based; conditions: in vivo, 1 h
In short: (§4)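 Male Sprague–Dawley rats (200–250 g), ketamine/xylazine anesthesia, tail-vein cannula. Blocker (4 mg/kg) or nothing given 15 min before iv [123I]ZIET in 10% ethanol/saline. Killed 60 min post-tracer.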

Rattus norvegicus [23] = assay: Distribution in frontal cortex of rat brain after intravenous administration by using [123I]-ZIET after 30 min; assay type: ADME, organism-based; conditions: in vivo, 0.5 h; in short: as §1
Rattus norvegicus [24] = assay: Distribution of the radio labelled compound in thyroid of rat brain after intravenous administration in presence of RTI-113 after 60 min; assay type: ADME, organism-based, Thyroid gland; conditions: in vivo, 1 h; in short: as §2
Rattus norvegicus [25] = assay: Distribution of the radio labelled compound in blood of rat brain after intravenous administration in presence of reboxetine after 60 min; assay type: ADME, organism-based; conditions: in vivo, 1 h; in short: as §4
[26] = Ratio of radioactivity in striatum of rat brain to that of rat cerebellum after intravenous administration after 30 min; assay type: functional; in short: as §3
Rattus norvegicus [27] = assay: Distribution in occipital cortex of rat brain after intravenous administration by using [123I]ZIET after 30 min; assay type: ADME, organism-based; conditions: in vivo, 0.5 h; in short: as §1
Rattus norvegicus [28] = assay: Distribution in brainstem of rat brain after intravenous administration by using [123I]ZIET after 60 min; assay type: ADME, organism-based; conditions: in vivo, 1 h; in short: as §1
Rattus norvegicus [29] = assay: Distribution of the radio labelled compound in hippocampus of rat brain after intravenous administration in absence of blocker after 60 min; assay type: ADME, organism-based; conditions: in vivo, 1 h; in short: as §2
[30] = Ratio of radioactivity in rest of rat brain to that of rat cerebellum after intravenous administration after 30 min; assay type: functional; in short: as §3
Rattus norvegicus [31] = assay: Distribution in striatum of rat brain after intravenous administration by using [123I]-ZIET after 5 min; assay type: ADME, organism-based; conditions: in vivo; in short: as §1
Rattus norvegicus [32] = assay: Distribution of the radio labelled compound in frontal cortex of rat brain after intravenous administration in presence of citalopram after 60 min; assay type: ADME, organism-based; conditions: in vivo, 1 h; in short: as §2
Rattus norvegicus [33] = assay: Distribution in thyroid of rat brain after intravenous administration by using [123I]ZIET after 120 min; assay type: ADME, organism-based, Thyroid gland; conditions: in vivo, 2 h; in short: as §1
[34] = Ratio of radioactivity in hippocampus of rat brain to that of rat cerebellum after intravenous administration after 60 min; assay type: functional; in short: as §3
Rattus norvegicus [35] = assay: Distribution of the radio labelled compound in hippocampus of rat brain after intravenous administration in presence of reboxetine after 60 min; assay type: ADME, organism-based; conditions: in vivo, 1 h; in short: as §2
[36] = Ratio of radioactivity in frontal cortex of rat brain to that of rat cerebellum after intravenous administration after 5 min; assay type: functional; in short: as §3
[37] = Ratio of radioactivity in striatum of rat brain to that of rat cerebellum after intravenous administration after 60 min; assay type: functional; in short: as §3
Rattus norvegicus [38] = assay: Distribution in cerebellum of rat brain after intravenous administration by using [123I]ZIET after 5 min; assay type: ADME, organism-based; conditions: in vivo; in short: as §1
Rattus norvegicus [39] = assay: Distribution in blood […] after intravenous administration by using [123I]-ZIET after 30 min; assay type: ADME, organism-based; conditions: in vivo, 0.5 h; in short: as §1
Rattus norvegicus [40] = assay: Distribution in occipital cortex of rat brain after intravenous administration by using [123I]ZIET after 120 min; assay type: ADME, organism-based; conditions: in vivo, 2 h; in short: as §1
[41] = Ratio of radioactivity in occipital cortex of rat brain to that of rat cerebellum after intravenous administration after 5 min; assay type: functional; in short: as §3
Rattus norvegicus [42] = assay: Distribution in brainstem of rat brain after intravenous administration by using [123I]ZIET after 30 min; assay type: ADME, organism-based; conditions: in vivo, 0.5 h; in short: as §1
Rattus norvegicus [43] = assay: Distribution of the radio labelled compound in hypothalamus of rat brain after intravenous administration in absence of blocker after 60 min; assay type: ADME, organism-based; conditions: in vivo, 1 h; in short: as §2
[44] = Ratio of radioactivity in rest of rat brain to that of rat cerebellum after intravenous administration after 60 min; assay type: functional; in short: as §3
Rattus norvegicus [45] = assay: Distribution in brainstem of rat brain after intravenous administration by using [123I]ZIET after 120 min; assay type: ADME, organism-based; conditions: in vivo, 2 h; in short: as §1

Compound: COC(=O)C1C(c2ccc(/C=C\[123I])cc2)CC2CCC1N2C (stereo not given)
- Activity (Rattus norvegicus [1]): 0.69
- Activity (Rattus norvegicus [2]): 0.35
- Activity (Rattus norvegicus [3]): 0.45
- Ratio [4]: 1.1
- Activity (Rattus norvegicus [5]): 0.74
- Activity (Rattus norvegicus [6]): 0.45
- Ratio [7]: 1.1
- Activity (Rattus norvegicus [8]): 1.11
- Ratio [9]: 1
- Ratio [10]: 1.5
- Activity (Rattus norvegicus [11]): 0.27
- Ratio [12]: 3.4
- Ratio [13]: 2.6
- Activity (Rattus norvegicus [14]): 0.68
- Activity (Rattus norvegicus [15]): 0.14
- Activity (Rattus norvegicus [16]): 0.18
- Activity (Rattus norvegicus [17]): 0.2
- Ratio [18]: 1.6
- Activity (Rattus norvegicus [19]): 0.76
- Activity (Rattus norvegicus [20]): 0.45
- Activity (Rattus norvegicus [21]): 0.42
- Activity (Rattus norvegicus [22]): 0.22
- Activity (Rattus norvegicus [23]): 0.82
- Activity (Rattus norvegicus [24]): 1.01
- Activity (Rattus norvegicus [25]): 0.26
- Ratio [26]: 1.8
- Activity (Rattus norvegicus [27]): 0.76
- Activity (Rattus norvegicus [28]): 0.54
- Activity (Rattus norvegicus [29]): 0.4
- Ratio [30]: 1.6
- Activity (Rattus norvegicus [31]): 0.39
- Activity (Rattus norvegicus [32]): 0.21
- Activity (Rattus norvegicus [33]): 2.12
- Ratio [34]: 2.3
- Activity (Rattus norvegicus [35]): 0.41
- Ratio [36]: 1.3
- Ratio [37]: 2.6
- Activity (Rattus norvegicus [38]): 0.34
- Activity (Rattus norvegicus [39]): 0.53
- Activity (Rattus norvegicus [40]): 0.42
- Ratio [41]: 1.3
- Activity (Rattus norvegicus [42]): 0.65
- Activity (Rattus norvegicus [43]): 0.42
- Ratio [44]: 2
- Activity (Rattus norvegicus [45]): 0.41
